Assay results: ChEMBL document CHEMBL1149585, “Toward the development of chemoprevention agents. Part 1: Design, synthesis, and anti-inflammatory activities of a new class of 2,5-disubstituted-dioxacycloalkanes” (Bioorg Med Chem, 2007)

Assays:
[1] = test system: Mus musculus; test: Inhibition of xylene-induced ear edema in Kunming mouse at 20 mg/kg, po after 2 hrs relative to control; type: functional
Summary of the method: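 Male Kunming mice (groups of 12; n = 11 per table footnote) were dosed orally as a suspension in 0.5% CMC, with CMC vehicle and positive control groups. After 30 min, 0.03 ml xylene went on both surfaces of the right ear, with the left ear as control. Mice were killed 2 h later. 7 mm ear punches were weighed, and edema was taken as right minus left weight. Groups were compared by one-way ANOVA, p < 0.05.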

[2] = test system: Mus musculus; test: Toxicity in mouse assessed as tail bleeding time at 200 mg/kg, po after 30 mins; type: organism-based; set-up: dose 200 mg/kg, route oral; conditions: in vivo, 0.5 h
Summary of the method: (§1)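 Male mice (18–22 g) were dosed orally, and bleeding time was recorded before dosing and at each post-dose time. Each mouse was held in a tube with its tail protruding, and a 2 mm tail cut was made. Blood was wiped away with tissue every 30 s until bleeding ceased, and the time was recorded. The comparison group received NS.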

[3] = test system: Mus musculus; test: Toxicity in mouse assessed as tail bleeding time at 200 mg/kg, po after 45 mins; type: organism-based; set-up: dose 200 mg/kg, route oral; conditions: in vivo, 0.75 h; summary of the method: as §1
[4] = test system: Mus musculus; test: Toxicity in mouse assessed as tail bleeding time at 200 mg/kg, po after 60 mins; type: organism-based; set-up: dose 200 mg/kg, route oral; conditions: in vivo, 1 h; summary of the method: as §1
[5] = test system: Mus musculus; test: Toxicity in mouse assessed as tail bleeding time at 200 mg/kg, po after 90 mins; type: organism-based; set-up: dose 200 mg/kg, route oral; conditions: in vivo, 1.5 h; summary of the method: as §1

| Structure (SMILES) | inhibition in vivo at 20 mg/kg [1] [%] | Activity [2] [s] | Activity [3] [s] | Activity [4] [s] | Activity [5] [s] |
| --- | --- | --- | --- | --- | --- |
| C[C@@H]1O[C@@H](/C=C/c2ccccc2)OC[C@H]1NC(=O)Cc1ccccc1 | 32.1 | – | – | – | – |
| Cc1ccc([C@@H]2OC[C@@H](NC(=O)Cc3ccccc3)[C@@H](C)O2)cc1 | 42.3 | 117.9 | 118.6 | 119 | 118.5 |
| C[C@@H]1O[C@@H](c2ccccc2)OC[C@H]1NC(=O)Cc1ccccc1 | 40 | 118.5 | 119 | 118.6 | 117.9 |
| C[C@H]1O[C@@H](c2ccc(Cl)cc2)OC[C@H]1NC(=O)Cc1ccccc1 | 46.4 | 118.4 | 119.6 | 118.6 | 119 |
| O=C(N[C@H]1CO[C@@H](c2ccc(Cl)cc2)OC1)c1ccccc1 | 28.5 | 118 | 118.9 | 120.9 | 119.4 |
| O=C(Cc1ccccc1)N[C@H]1CCCO[C@@H](c2ccc(Cl)cc2)OC1 | 23.7 | – | – | – | – |
| O=C(Cc1ccccc1)N[C@H]1CCO[C@@H](c2cccc([N+](=O)[O-])c2)OC1 | 21.2 | – | – | – | – |
| O=C(N[C@H]1CCO[C@@H](c2ccc(Cl)cc2)OC1)c1ccccc1 | 28.2 | – | – | – | – |
| O=C(N[C@H]1CCO[C@@H](c2cccc([N+](=O)[O-])c2)OC1)c1ccccc1 | 21.8 | – | – | – | – |
| O=C(Cc1ccccc1)N[C@H]1CO[C@H](c2ccccc2)OC1 | 37.8 | 118.5 | 119.3 | 117.8 | 118.9 |
| Cc1ccc([C@H]2OC[C@@H](NC(=O)Cc3ccccc3)CO2)cc1 | 36.5 | 117.2 | 118.6 | 118.4 | 119.2 |
| O=C(Cc1ccccc1)N[C@H]1CCCO[C@H](c2ccc(Cl)cc2)OC1 | 23.1 | – | – | – | – |
| Cc1ccc([C@H]2OC[C@@H](NC(=O)c3ccccc3)[C@H](C)O2)cc1 | 46.1 | 120.9 | 121 | 119.8 | 118.7 |
| O=C(Cc1ccccc1)N[C@H]1CCCO[C@@H](c2cccc([N+](=O)[O-])c2)OC1 | 19.9 | – | – | – | – |
| C[C@@H]1O[C@H](c2ccc(Cl)cc2)OC[C@H]1NC(=O)Cc1ccccc1 | 46.1 | 118.4 | 119.6 | 118.6 | 119 |
| O=C(N[C@H]1CCO[C@H](c2cccc([N+](=O)[O-])c2)OC1)c1ccccc1 | 20.8 | – | – | – | – |
| O=C(N[C@H]1CO[C@@H](c2ccc([N+](=O)[O-])cc2)OC1)c1ccccc1 | 44.2 | 119.4 | 118.7 | 120.6 | 119.4 |
| O=C(Cc1ccccc1)N[C@H]1CCCO[C@H](c2cccc([N+](=O)[O-])c2)OC1 | 19.2 | – | – | – | – |
| O=C(Cc1ccccc1)N[C@H]1CO[C@@H](c2ccc(Cl)cc2)OC1 | 43.6 | 117.9 | 119.2 | 119.5 | 118.4 |
| O=C(Cc1ccccc1)N[C@H]1CO[C@@H](c2ccc([N+](=O)[O-])cc2)OC1 | 43.3 | 120.7 | 120.2 | 117.6 | 117.7 |
| O=C(N[C@H]1CO[C@H](c2cccc([N+](=O)[O-])c2)OC1)c1ccccc1 | 45.2 | 118.8 | 118 | 118.4 | 118.7 |
| Cc1ccc([C@@H]2OC[C@@H](NC(=O)c3ccccc3)[C@H](C)O2)cc1 | 44.9 | 120.4 | 118.5 | 118.9 | 117.7 |
| O=C(N[C@H]1CO[C@@H](c2cccc([N+](=O)[O-])c2)OC1)c1ccccc1 | 42.9 | 119.3 | 118.2 | 119.1 | 120.2 |
| O=C(Cc1ccccc1)N[C@H]1CO[C@H](c2ccc(Cl)cc2)OC1 | 42 | 117.9 | 119.2 | 119.5 | 118.4 |
| O=C(Cc1ccccc1)N[C@H]1CO[C@H](c2ccc([N+](=O)[O-])cc2)OC1 | 44.6 | 120.7 | 120.2 | 117.6 | 117.7 |

| Structure (SMILES) | inhibition in vivo at 20 mg/kg [1] [%] | Activity [2] [s] | Activity [3] [s] | Activity [4] [s] | Activity [5] [s] |
| --- | --- | --- | --- | --- | --- |
| C[C@@H]1O[C@H](c2ccccc2)OC[C@H]1NC(=O)c1ccccc1 | 43.9 | 118.7 | 118.9 | 118.6 | 118.9 |
| O=C(N[C@H]1CCO[C@@H](c2ccc([N+](=O)[O-])cc2)OC1)c1ccccc1 | 20.2 | – | – | – | – |
| O=C(Cc1ccccc1)N[C@H]1CCO[C@@H](c2ccc(Cl)cc2)OC1 | 24.4 | – | – | – | – |
| C[C@@H]1O[C@@H](c2ccc(Cl)cc2)OC[C@H]1NC(=O)c1ccccc1 | 56.4 | 118.3 | 118.9 | 118.5 | 118.7 |
| O=C(Cc1ccccc1)N[C@H]1CCO[C@H](c2ccc([N+](=O)[O-])cc2)OC1 | 18.9 | – | – | – | – |
| C[C@@H]1O[C@@H](c2ccccc2)OC[C@H]1NC(=O)c1ccccc1 | 43.9 | – | – | – | – |
| O=C(N[C@H]1CO[C@H](c2ccc(Cl)cc2)OC1)c1ccccc1 | 47.4 | 119 | 118.9 | 118.7 | 119.6 |
| C[C@@H]1O[C@H](/C=C/c2ccccc2)OC[C@H]1NC(=O)Cc1ccccc1 | 33.3 | – | – | – | – |
| C[C@@H]1O[C@@H](c2ccc([N+](=O)[O-])cc2)OC[C@H]1NC(=O)Cc1ccccc1 | 55.8 | 117.8 | 118.5 | 117.9 | 117.2 |
| O=C(Cc1ccccc1)N[C@H]1CCCO[C@@H](c2ccc([N+](=O)[O-])cc2)OC1 | 20.8 | – | – | – | – |
| C[C@@H]1O[C@H](c2ccccc2)OC[C@H]1NC(=O)Cc1ccccc1 | 41.3 | 118.5 | 119 | 118.6 | 117.9 |
| O=C(Cc1ccccc1)N[C@H]1CCCO[C@H](c2ccc([N+](=O)[O-])cc2)OC1 | 19.9 | – | – | – | – |
| C[C@@H]1O[C@@H](c2cccc([N+](=O)[O-])c2)OC[C@H]1NC(=O)Cc1ccccc1 | 47.1 | 120.1 | 118.7 | 118.5 | 118.6 |
| Cc1ccc([C@H]2OC[C@H](NC(=O)Cc3ccccc3)CO2)cc1 | 35.6 | 117.2 | 118.6 | 118.4 | 119.2 |
| C[C@@H]1O[C@H](c2ccc([N+](=O)[O-])cc2)OC[C@H]1NC(=O)Cc1ccccc1 | 55.1 | 117.8 | 118.5 | 117.9 | 117.2 |
| O=C(Cc1ccccc1)N[C@H]1CO[C@@H](c2ccccc2)OC1 | 38.5 | 118.5 | 119.3 | 117.8 | 118.9 |
| O=C(Cc1ccccc1)N[C@H]1CCO[C@@H](c2ccc([N+](=O)[O-])cc2)OC1 | 19.6 | – | – | – | – |
| C[C@@H]1O[C@H](c2ccc(Cl)cc2)OC[C@H]1NC(=O)c1ccccc1 | 47.1 | 119.6 | 118.6 | 118.7 | 118.6 |
| C[C@@H]1O[C@H](c2cccc([N+](=O)[O-])c2)OC[C@H]1NC(=O)c1ccccc1 | – | 118.9 | 118.2 | 119.5 | 118.2 |
| O=C(N[C@H]1CCO[C@H](c2ccc([N+](=O)[O-])cc2)OC1)c1ccccc1 | 19.2 | – | – | – | – |
| O=C(Cc1ccccc1)N[C@H]1CO[C@@H](/C=C/c2ccccc2)OC1 | 27.2 | – | – | – | – |
| O=C(Cc1ccccc1)N[C@H]1CCO[C@H](c2ccc(Cl)cc2)OC1 | 23.7 | – | – | – | – |
| O=C(Cc1ccccc1)N[C@H]1CO[C@H](/C=C/c2ccccc2)OC1 | 29.5 | – | – | – | – |
| O=C(N[C@H]1CCO[C@H](c2ccc(Cl)cc2)OC1)c1ccccc1 | 29.5 | – | – | – | – |
| O=C(Cc1ccccc1)N[C@H]1CCO[C@H](c2cccc([N+](=O)[O-])c2)OC1 | 20.1 | – | – | – | – |
